# Shown are actives, neighbours in structure and some others; about 7.1% of the full set was active somewhere.
# H69AR inhibit – growth inhibitors of human H69AR lung tumor cells. H69AR lung tumor viability, ATP luminescence, 72 h; stronger effect = lower value. viability, % at 10 µM. hit rate 6% among 85,000. AID 598;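 active = viability at or below 40%; inactive = viability above 40%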;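 also: multidrug resistant small cell line overexpressing MRP-1 efflux transporter; 100% = mean luminescence of untreated control wells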
# HCT116 bCat-KO – beta-catenin-lacking colon tumor cell growth suppression | HCT116 beta-catenin knockout viability, CellTiter-Glo, 60 h; stronger effect = lower value | viability, % at 10 µM | hit rate 1.5% among 140,000 | AID 818;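 active = viability at or under a set limit, the compound median less 4 SD, cut at about 6% in these data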;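 also: 0% = Hyamine 1622 control at 20 µM and 100% = untreated cell control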
# HUVEC prolif 384 – human endothelial cell proliferation inhibition | hit rate 1.1% among 86,000 | HUVEC proliferation, CellTiter-Glo luminescence, 72 h; stronger effect = lower value | viability, % at 10 µM (by protocol);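 active = viability at or below 30%; inactive = viability above 30%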;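 also: 100% = median luminescence of DMSO-only cell control wells on each plate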
# Lung fibro prol – blocks proliferation of human lung fibroblasts. viability, % at 10 µM. AID 719. LL 47 human lung fibroblast viability, ATP luminescence; stronger effect = lower value. hit rate 1.1% among 85,000;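 active = viability at or below 50% in the single dose screen; inactive = viability above 50%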;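 also: compound exposure lasted 72 h before the ATP readout; 100% = median luminescence of untreated cell-only wells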
#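 test system = LL 47 human lung fibroblasts | amount = 1,150 fibroblasts seeded per well | medium = 15% FBS in IMEM | times = overnight cell rest, 72 h compound treatment at 37 °C | measured by = CellTiter-Glo luminescence measuring cellular ATP | read-out = viability percentage against median untreated-cell control | benchmarks = cell-only wells, no compound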
# Cav3 T inh – inhibitors of human Cav3.2 T-type calcium channel. hit rate 4% among 100,000. B-score at 10 µM. Cav3.2-expressing cells, Fluo-4 calcium fluorescence FDSS; stronger effect = lower value. O95180;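 active = single-dose well whose peak fluorescence ratio is a statistical outlier from its plate by either plate-standardised score or position-corrected B-score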
# Target sequence (O95180 whole entry, looked up): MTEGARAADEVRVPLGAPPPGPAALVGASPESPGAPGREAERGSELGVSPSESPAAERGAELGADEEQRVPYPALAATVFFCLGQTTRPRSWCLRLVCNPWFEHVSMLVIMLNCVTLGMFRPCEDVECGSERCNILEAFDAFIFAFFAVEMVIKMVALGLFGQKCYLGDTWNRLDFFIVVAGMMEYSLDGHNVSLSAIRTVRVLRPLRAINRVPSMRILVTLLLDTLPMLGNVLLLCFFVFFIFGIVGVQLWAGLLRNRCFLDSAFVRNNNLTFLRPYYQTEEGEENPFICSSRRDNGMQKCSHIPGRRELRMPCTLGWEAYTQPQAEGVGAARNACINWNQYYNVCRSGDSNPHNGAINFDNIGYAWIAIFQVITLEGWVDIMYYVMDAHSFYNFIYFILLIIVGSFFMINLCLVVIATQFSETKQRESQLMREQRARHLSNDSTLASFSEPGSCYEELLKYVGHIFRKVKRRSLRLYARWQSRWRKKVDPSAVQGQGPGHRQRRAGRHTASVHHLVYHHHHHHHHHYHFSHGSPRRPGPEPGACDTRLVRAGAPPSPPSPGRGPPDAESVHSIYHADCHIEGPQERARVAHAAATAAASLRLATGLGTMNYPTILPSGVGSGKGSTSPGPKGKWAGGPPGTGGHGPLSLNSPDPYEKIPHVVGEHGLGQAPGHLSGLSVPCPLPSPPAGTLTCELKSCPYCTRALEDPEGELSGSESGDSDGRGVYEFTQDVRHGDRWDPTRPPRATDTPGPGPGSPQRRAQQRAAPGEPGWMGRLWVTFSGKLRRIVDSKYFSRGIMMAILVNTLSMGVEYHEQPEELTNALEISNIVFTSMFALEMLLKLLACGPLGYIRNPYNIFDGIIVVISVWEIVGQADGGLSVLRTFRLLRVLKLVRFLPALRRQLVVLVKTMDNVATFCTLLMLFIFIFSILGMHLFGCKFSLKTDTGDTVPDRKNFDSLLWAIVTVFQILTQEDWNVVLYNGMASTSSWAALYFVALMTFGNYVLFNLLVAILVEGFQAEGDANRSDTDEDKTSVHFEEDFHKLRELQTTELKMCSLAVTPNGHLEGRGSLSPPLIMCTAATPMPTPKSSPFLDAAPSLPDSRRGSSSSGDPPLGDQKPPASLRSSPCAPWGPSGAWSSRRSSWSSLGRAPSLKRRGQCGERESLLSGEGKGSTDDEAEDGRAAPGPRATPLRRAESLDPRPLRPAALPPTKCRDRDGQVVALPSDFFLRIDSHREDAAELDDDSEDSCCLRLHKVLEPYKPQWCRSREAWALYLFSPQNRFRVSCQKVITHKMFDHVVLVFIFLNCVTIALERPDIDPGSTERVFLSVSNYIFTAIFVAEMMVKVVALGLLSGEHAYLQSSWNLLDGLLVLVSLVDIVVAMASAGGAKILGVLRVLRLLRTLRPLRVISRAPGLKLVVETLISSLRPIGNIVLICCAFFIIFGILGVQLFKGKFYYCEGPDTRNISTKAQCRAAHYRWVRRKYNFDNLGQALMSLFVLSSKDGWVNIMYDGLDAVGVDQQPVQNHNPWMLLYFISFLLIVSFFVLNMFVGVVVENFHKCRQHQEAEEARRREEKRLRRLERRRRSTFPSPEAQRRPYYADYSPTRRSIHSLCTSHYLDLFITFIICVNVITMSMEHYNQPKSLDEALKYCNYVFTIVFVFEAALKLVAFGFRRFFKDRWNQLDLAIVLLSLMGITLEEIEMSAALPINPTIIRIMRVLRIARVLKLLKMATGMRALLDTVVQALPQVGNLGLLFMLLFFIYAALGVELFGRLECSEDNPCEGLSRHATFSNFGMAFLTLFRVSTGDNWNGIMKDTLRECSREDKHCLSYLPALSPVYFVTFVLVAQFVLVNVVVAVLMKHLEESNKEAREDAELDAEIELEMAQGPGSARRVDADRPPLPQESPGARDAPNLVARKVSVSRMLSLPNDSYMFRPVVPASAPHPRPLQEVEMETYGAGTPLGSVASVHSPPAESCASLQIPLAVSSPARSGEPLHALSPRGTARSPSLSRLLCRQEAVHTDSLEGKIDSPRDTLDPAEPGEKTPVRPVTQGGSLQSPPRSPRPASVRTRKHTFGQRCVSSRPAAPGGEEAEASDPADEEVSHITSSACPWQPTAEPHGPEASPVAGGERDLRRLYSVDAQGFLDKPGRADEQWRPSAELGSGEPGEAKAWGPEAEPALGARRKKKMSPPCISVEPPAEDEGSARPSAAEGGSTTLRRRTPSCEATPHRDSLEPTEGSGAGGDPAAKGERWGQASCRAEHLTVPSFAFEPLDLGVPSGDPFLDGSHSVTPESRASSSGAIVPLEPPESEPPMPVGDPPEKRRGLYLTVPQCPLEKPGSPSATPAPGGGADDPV
# PTEN del growth – growth suppressors of cells with PTEN tumor suppressor deletion; HCT116 PTEN-null viability, CellTiter-Glo, 60 h; stronger effect = lower value; viability, % at 10 µM; hit rate 1.2% among 140,000; AID 827;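 active = viability at or below a set limit, 4 SD under the median of all tested compounds, cut at about 3.7% in these data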;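 also: PTEN knockout HCT116 line with beta catenin targeted HCT116 as companion control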
# Numbers without * were called inactive; x = not tested or not shown.
SMILES,H69AR inhibit,HCT116 bCat-KO,HUVEC prolif 384,Lung fibro prol,Cav3 T inh,PTEN del growth
C[C@H]1O[C@H](O[C@H]2[C@H](O)[C@@H](O)[C@@H](O[C@H]3[C@H](O)[C@@H](O)C(O)O[C@@H]3CO)O[C@@H]2CO)[C@H](O)[C@@H](O)[C@@H]1N[C@H]1C=C(CO)[C@@H](O)[C@H](O)[C@H]1O (some centres undefined),x,x,x,x,0.19,x
COc1ccc(Cl)cc1NC(=O)Nc1cccc([N+](=O)[O-])c1C,x,3.1*,x,x,0.16,4
O=C1C2C3C=CC(C4CC34)C2C(=O)N1Cc1ccco1 (centres undefined),x,94,x,x,x,98
O=C(CCn1c(=O)oc2ccccc21)N1CCN(c2ccccc2Cl)CC1,18*,30,62,66,-4*,30
O=C(Nc1nnc(-c2ccccc2Cl)o1)c1ccc(S(=O)(=O)N2CCCCCC2)cc1,31*,18,3.0*,60,-7.1*,13
COc1ccc(NC(=O)CSc2nc3ccccc3cc2Cc2ccccc2)cc1,x,92,x,x,-4.2*,89
Cn1c(NC(=O)c2cccc(Cn3cc(Cl)cn3)c2)nc2ccccc21,37*,92,72,50*,-0.2,85
CCOC(=O)/C=c1\s/c(=C\c2c(OCC)ccc3ccccc23)c(=O)n1CC(=O)NCC1CCCO1 (centres undefined),30*,68,78,89,-6.4*,64
O=C(Nc1nnc(-c2ccc3c(c2)CCCC3)o1)c1ccccc1,38*,13,23*,64,-5.6*,11
Cc1c(Cl)c([N+](=O)[O-])nn1CC(=O)NC(C)C1CC2CCC1C2 (centres undefined),x,77,x,x,-8.2*,82
Cc1ccc(S(=O)(=O)N/N=C/c2c(F)cccc2Cl)cc1,x,91,x,x,x,97
CCCCn1c(CN2CCN(c3cccc(Cl)c3)CC2)nc2c1c(=O)n(C)c(=O)n2C,72,11,80,105,-6.9*,14
COCCn1c(C)cc(C(=O)CSc2nncn2-c2ccccc2)c1C,83,94,98,98,0.16,101
Cc1ccc(S(=O)(=O)/N=C2/C=C(Sc3ncn[nH]3)C(=O)c3ccccc32)c(C)c1,x,1.9*,x,x,x,2.8*
Clc1ccccc1CSc1cc2c(nn1)-c1ccccc1CC2,x,68,x,x,x,60
Cc1nn(-c2ccccc2)c(Cl)c1C1C(C#N)=C(N)Oc2c1c(C)nn2-c1ccccc1 (centres undefined),5.1*,87,75,99,-0.83,94
COc1ccccc1-c1cc(C(F)(F)F)nc(S(=O)(=O)CCCC(=O)N2CCOCC2)n1,0.3*,1.3*,45,3.2*,x,1.1*
COc1cc2c(cc1NC(=O)CSc1nc3ccc(C)cc3[nH]1)oc1ccccc12,x,66,x,x,x,59
N#Cc1cc(Oc2cccc3cccnc23)c(-n2nnc3ccccc32)cc1C#N,18*,13,72,84,-1.4,22
COC(=O)C(Cc1ccccc1)NC(=O)COc1ccc(C(C)(C)C)cc1 (centres undefined),84,96,81,98,-6.1*,96
COc1ccccc1Oc1ccc(S(=O)(=O)N2CCOCC2)cc1S(=O)(=O)N1CCOCC1,91,91,84,99,0.097,107
O=C(N/N=C\c1ccc(Cl)s1)c1ccc(Cn2cccn2)o1,x,93,x,x,x,101
Cc1cccc(N(C(=O)Cn2nnc3ccccc32)C(C(=O)NCc2ccco2)c2ccncc2)c1 (centres undefined),86,102,95,102,0.72,96
COc1ccc(OC)c(NC(=O)Nc2nnc(N3CCC(C)CC3)s2)c1,78,94,123,104,x,98
CC1(C)CC(=O)c2cc(C(=O)NCc3ccco3)c(=O)n(-c3ccc(Cl)cc3)c2C1,59,88,93,48*,1.4,86
SMILES,H69AR inhibit,HCT116 bCat-KO,HUVEC prolif 384,Lung fibro prol,Cav3 T inh,PTEN del growth
COc1ccc(C(=O)Nc2nnc(-c3ccccc3)o2)cc1OC,33*,59,86,93,-0.66,55
CCCCNC(=O)C1CC(=O)N(c2ccc(OC)cc2)C1c1ccc(OC)cc1 (centres undefined),90,84,90,101,0.13,86
Cc1ccc2c(c1)C(c1ccc([N+](=O)[O-])cc1)=NNC(c1ccc(Br)cc1)=N2,x,3.5*,x,x,x,2.5*
Cc1ccc(NC(=O)C(=O)NCCN2CCN(C(=S)Nc3ccccc3)CC2)cc1,x,91,x,x,x,101
CCOC(=O)c1sc(NC(=O)CSc2nc(-c3ccco3)cc(C(F)(F)F)n2)c(C(=O)OC(C)C)c1C,91,x,106,95,x,x
CCc1ccc(-c2nc(CN3CCC(C(=O)NCCN(CC)c4ccccc4)CC3)c(C)o2)cc1,1.6*,1.9*,2.3*,17*,-7.5*,1.7*
COc1ccc(OC)c(-c2cc(C(=O)Nc3cccc(Cl)c3)no2)c1,34*,84,82,94,-0.71,84
Cc1ccc(C(=O)c2coc3cc([N+](=O)[O-])c(O)c([N+](=O)[O-])c23)cc1,x,102,x,x,x,99
CCn1c(SCC(=O)Nc2cc3oc4ccccc4c3cc2OC)nnc1-c1cccs1,2.3*,62,48,100,-0.45,68
O=C(Nc1ccc2nccnc2c1)c1cnccn1,96,97,100,109,0.034,101
Cc1c(OCc2ccccc2)c(=O)ccn1Cc1ccc(Cl)cc1,3.9*,55,63,85,-0.12,63
COc1ccc2c(c1)c(C(=O)CNc1nc(C)cs1)c(C)n2C,68,81,87,90,0.56,71
CC(C)CNC(=O)c1ccccc1SCC(=O)NC12CC3CC(CC(C3)C1)C2,x,71,x,x,x,77
COc1ccc(S(=O)(=O)N2CCCN(S(=O)(=O)c3ccc(OC)c(C)c3)CC2)cc1C,33*,49,66,94,-3.2,50
O=C(CSc1nnc(Cc2ccccc2)o1)N1CCCc2ccccc21,86,108,99,110,-3.9*,114
Cc1ccc(NC(=O)CN(c2ccccc2)S(=O)(=O)N(C)C)cc1,x,86,x,x,x,84
CCCN(CCC)c1nc2ccccc2nc1C(C#N)C(=O)OC(C)COC (centres undefined),78,98,84,92,-7.7*,85
O=C1CC(N(CCc2ccccc2)C(=S)Nc2cc(Cl)ccc2Cl)C(=O)N1c1c(Cl)cccc1Cl (centres undefined),x,42,x,x,-2.6*,31
COc1cccc(C2C3=C(N=c4s/c(=C\c5ccc(O)cc5)c(=O)n42)c2ccccc2CC3)c1OC (centres undefined),x,81,x,x,x,84
N#CCCn1cc(/C=N/O)c(-c2ccc(Cl)cc2)n1,95,86,101,93,0.74,89
O=C(c1cc2ccccc2o1)N1CCN(c2ccccc2Cl)CC1,88,99,113,100,-2.6,100
CCn1cc(C(=O)OCC(=O)c2cc(C)n(-c3ccc(OC(F)F)cc3)c2C)c(=O)c2ccc(C)nc21,x,85,x,x,x,81
COc1ccc(-n2c(-c3ccc(F)cc3)cnc2SCC(=O)NCc2ccco2)cc1,98,69,90,105,-5.7*,62
CCCCn1c(SCC(=O)N2c3ccccc3Sc3ccccc32)nc2c1c(=O)n(C)c(=O)n2C,44,34,66,88,-4.8*,28
CCCCc1c(O)c2ccccc2n(CCCC)c1=O,x,95,x,x,x,95
Cc1cc(N2CCN(c3ccc([N+](=O)[O-])c4cccnc34)CC2)c2ccccc2n1,x,3.5*,x,x,x,23
CCC(=O)NC(NC(=S)Nc1c(C)n(C)n(-c2ccccc2)c1=O)C(Cl)(Cl)Cl (centres undefined),x,99,x,x,x,103
O=C1COc2ccc(C(=O)c3ccccc3C(=O)NCc3ccccc3)cc2N1,112,90,109,96,-7.2*,94
O=C(O)/C=C/c1ccc2c(-c3ccccc3)onc2c1,x,108,x,x,x,107
COc1ccc(NC(=O)CSc2ccc3ccccc3c2)cc1S(=O)(=O)N1CCCCC1,x,17,x,x,x,22

# Screening data: PubChem, several laboratories
